Measured values taken from ChEMBL document CHEMBL4028882, “Thiazolino 2-Pyridone Amide Isosteres As Inhibitors of Chlamydia trachomatis Infectivity” (J Med Chem, 2017).
Activity calls are given as the source filed them. The calls are words filed in the database; no cut-off is given here.

Columns and labels:
[1] = test system: Salmonella typhimurium; assay: Mutagenicity in Salmonella typhimurium TA98/TA100 assessed as revertant colonies/plate in absence of rat liver S9 fraction at 10 ug/spot after 2 to 3 days by Ames test; assay type: toxicity; conditions: salmonella enterica subsp. enterica serovar typhimurium
In short: (§1)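 Mutagenicity was screened by the spot-based Ames test procedure, with compound applied at 10 μg/spot.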

[2] = test system: Salmonella typhimurium; assay: Mutagenicity in Salmonella typhimurium TA98/TA100 assessed as revertant colonies/plate in presence of rat liver S9 fraction at 10 ug/spot after 2 to 3 days by Ames test; assay type: toxicity; conditions: salmonella enterica subsp. enterica serovar typhimurium; in short: as §1
[3] = test system: Salmonella typhimurium; assay: Mutagenicity in Salmonella typhimurium TA1535/TA1538 assessed as revertant colonies/plate in presence of rat liver S9 fraction at 10 ug/spot after 2 to 3 days by Ames test; assay type: toxicity; conditions: salmonella enterica subsp. enterica serovar typhimurium; in short: as §1
[4] = test system: Salmonella typhimurium; assay: Mutagenicity in Salmonella typhimurium TA1535/TA1538 assessed as revertant colonies/plate in absense of rat liver S9 fraction at 10 ug/spot after 2 to 3 days by Ames test; assay type: toxicity; conditions: salmonella enterica subsp. enterica serovar typhimurium; in short: as §1
[5] = test system: Chlamydia trachomatis; assay: Antimicrobial activity against Chlamydia trachomatis serovar LGV-L2 454/Bu infected in human HeLa229 cells assessed as concentration required to reduce reinfection levels by >= 95% measured 44 to 48 hrs post infection by DAPI staining-based assay; assay type: functional
In short: (§2)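 HeLa cells were infected with C. trachomatis LGV-L2 and treated with compound. After 48 h the cells were lysed and the recovered bacteria used to infect fresh HeLa cells. Reinfection was quantified as new inclusion forming units versus cells infected with untreated bacteria. The concentration giving 95% reduction (Reinfect95) was determined from fixed concentrations of 2.5, 1.0, 0.5 and 0.25 μM.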

[6] = Cytotoxicity against human HeLa229 cells assessed as cell viability at 10 uM after 44 to 48 hrs by resazurin-based fluorometry relative to control; design: species or system HeLa 229; conditions: read-out: Activity
In short: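 HeLa host cell viability was measured with compound at 10 μM in a resazurin assay, run to exclude host toxicity as the cause of anti-infective activity.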

[7] = test system: Chlamydia trachomatis; assay: Antimicrobial activity against Chlamydia trachomatis serovar LGV-L2 454/Bu infected in human HeLa229 cells assessed as reduction in reinfection levels measured 44 to 48 hrs post infection by DAPI staining-based assay; assay type: functional, cell-based; conditions: HeLa 229; in short: as §2
[8] = test system: Chlamydia trachomatis; assay: Antimicrobial activity against Chlamydia trachomatis serovar LGV-L2 454/Bu infected in human HeLa229 cells at 1 uM compound treated during first 24 hrs of infection by DAPI staining-based assay; assay type: functional, cell-based
In short: (§3)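 Time-of-addition format of the LGV-L2 HeLa infection/reinfection assay. Compound was present during the first 24 h, the second 24 h, or throughout the 48 h infection. Infectivity was then scored against untreated controls.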

[9] = test system: Chlamydia trachomatis; assay: Antimicrobial activity against Chlamydia trachomatis serovar LGV-L2 454/Bu expressing mCherry infected in human HeLa cells assessed as reduction in accumulation of BODIPY 22 in bacterial inclusions at 0.5 uM incubated for 48 hrs by BODIPY 22-based confocal microscopy
[10] = test system: Streptococcus agalactiae; assay: Growth inhibition of Streptococcus agalactiae CCUG 4208 at 10 ug/ml after 24 hrs by disk diffusion method
In short: (§4)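 Disk diffusion assay of vaginal flora species (S. aureus, E. coli, L. jensenii, S. agalactiae) and the fungus C. albicans, with compound tested at 10 μg/mL.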

[11] = test system: Chlamydia trachomatis; assay: Antimicrobial activity against Chlamydia trachomatis serovar D UW-3 infected in human HeLa229 cells assessed as reduction in reinfection levels measured 44 to 48 hrs post infection by DAPI staining-based assay; assay type: functional, cell-based; conditions: serovar D UW-3, HeLa 229
[12] = test system: Staphylococcus aureus; assay: Growth inhibition of Staphylococcus aureus CCUG 1800 at 10 ug/ml after 24 hrs by disk diffusion method; in short: as §4
[13] = test system: Chlamydia trachomatis; assay: Antimicrobial activity against Chlamydia trachomatis serovar LGV-L2 454/Bu infected in human HeLa229 cells at 1 uM compound treated during 48 hrs of infection by DAPI staining-based assay; assay type: functional, cell-based; in short: as §3
[14] = test system: Lactobacillus jensenii; assay: Growth inhibition of Lactobacillus jensenii CCUG 33572 at 10 ug/ml after 24 hrs by disk diffusion method; in short: as §4
[15] = test system: Candida albicans; assay: Growth inhibition of Candida albicans at 10 ug/ml after 24 hrs by disk diffusion method; in short: as §4
[16] = test system: Escherichia coli; assay: Growth inhibition of Escherichia coli CCUG 17620 at 10 ug/ml after 24 hrs by disk diffusion method; in short: as §4

Nc1c(Cc2cccc3ccccc23)c(C2CC2)c2n(c1=O)C(C(=O)Nc1ccccc1)CS2 (configuration not stated)
Activity [1]: Non-Toxic | Activity [2]: Non-Toxic | Activity [3]: Non-Toxic | Activity [4]: Non-Toxic

O=c1cc(Cc2cccc3ccccc23)c(C2CC2)c2n1C(NS(=O)(=O)c1ccccc1)CS2 (configuration not stated)
Activity [5]: >2.5 µM | viability at 10 µM [6]: 114%

O=c1cc(Cc2cccc3ccccc23)c(C2CC2)c2n1C(c1ncc(-c3ccccc3)s1)CS2 (configuration not stated)
Activity [5]: >2.5 µM | viability at 10 µM [6]: 97%

Cc1cccc(-c2n[nH]c(C3CSc4c(C5CC5)c(Cc5cccc6ccccc56)cc(=O)n43)n2)c1 (configuration not stated)
Activity [5]: 0.5 µM | viability at 10 µM [6]: 95%

O=c1cc(Cc2cccc3ccccc23)c(C2CC2)c2n1C(c1nnc(-c3ccccc3)o1)CS2 (configuration not stated)
Activity [5]: 1 µM | viability at 10 µM [6]: 103%

O=c1cc(Cc2cccc3ccccc23)c(C2CC2)c2n1C(c1nc(-c3ccccc3)no1)CS2 (configuration not stated)
Activity [5]: >2.5 µM | viability at 10 µM [6]: 99%

O=c1cc(Cc2cccc3ccccc23)c(C2CC2)c2n1C(n1cc(-c3ccccc3)nn1)CS2 (configuration not stated)
EC50 [7]: 18 nM | Activity [8]: inactive | Activity [9]: Active | Activity [1]: Non-Toxic | Activity [2]: Non-Toxic | Activity [3]: Non-Toxic | growth inhibition (GI) [10]: Non-Toxic | EC50 [11]: 37 nM | growth inhibition (GI) [12]: Non-Toxic | Activity [13]: Active | Activity [4]: Non-Toxic | growth inhibition (GI) [14]: Non-Toxic | growth inhibition (GI) [15]: Non-Toxic | Activity [5]: 0.25 µM | viability at 10 µM [6]: 96% | growth inhibition (GI) [16]: Non-Toxic

CC(C)(C)OC(=O)NC1CSc2c(C3CC3)c(Cc3cccc4ccccc34)cc(=O)n21 (configuration not stated)
Activity [5]: >2.5 µM | viability at 10 µM [6]: 105%

O=c1cc(Cc2cccc3ccccc23)c(C2CC2)c2n1C(c1nc(-c3ccccc3)co1)CS2 (configuration not stated)
Activity [5]: 2.5 µM | viability at 10 µM [6]: 83%

Nc1c(Cc2cccc3ccccc23)c(C2CC2)c2n(c1=O)C(c1nc(-c3ccccc3)n[nH]1)CS2 (configuration not stated)
Activity [5]: 0.25 µM | viability at 10 µM [6]: 100%

O=c1cc(Cc2cccc3ccccc23)c(C2CC2)c2n1C(c1nc(-c3ccccc3)c[nH]1)CS2 (configuration not stated)
Activity [5]: 2.5 µM | viability at 10 µM [6]: 106%

Nc1c(Cc2cccc3ccccc23)c(C2CC2)c2n(c1=O)C(n1cc(-c3ccccc3)nn1)CS2 (configuration not stated)
EC50 [7]: 13 nM | Activity [8]: inactive | Activity [9]: Active | Activity [1]: Non-Toxic | Activity [2]: Non-Toxic | Activity [3]: Non-Toxic | growth inhibition (GI) [10]: Non-Toxic | EC50 [11]: 35 nM | growth inhibition (GI) [12]: Non-Toxic | Activity [13]: Active | Activity [4]: Non-Toxic | growth inhibition (GI) [14]: Non-Toxic | growth inhibition (GI) [15]: Non-Toxic | Activity [5]: 0.25 µM | viability at 10 µM [6]: 105% | growth inhibition (GI) [16]: Non-Toxic

O=C(NS(=O)(=O)c1ccccc1)C1CSc2c(C3CC3)c(Cc3cccc4ccccc34)cc(=O)n21 (configuration not stated)
Activity [5]: >2.5 µM | viability at 10 µM [6]: 105%

O=C(NC1CSc2c(C3CC3)c(Cc3cccc4ccccc34)cc(=O)n21)c1ccccc1 (configuration not stated)
Activity [5]: 2.5 µM | viability at 10 µM [6]: 114%

O=C(CNC(=O)C1CSc2c(C3CC3)c(Cc3cccc4ccccc34)cc(=O)n21)c1ccccc1 (configuration not stated)
Activity [5]: 2.5 µM | viability at 10 µM [6]: 107%

O=c1cc(Cc2cccc3ccccc23)c(C2CC2)c2n1C(c1nc(-c3ccccc3)n[nH]1)CS2 (configuration not stated)
Activity [5]: 0.5 µM | viability at 10 µM [6]: 98%
